Where “and” joins values, the source holds several entries; their conditions need not be identical. Identical values can stand only once. Screen size: about 330,000 compounds; about 2,400 (0.73%) were called active. Rule for the calls: active = inhibition of at least 40% at 20 µM; inactive = the rest. The full list was thinned out, with actives kept by preference.

The inhibition is the change of the read-out against control, counted positive when it falls.

This assay deals with Apoptotic protease-activating factor 1 (Homo sapiens) (UniProt O14727). Kind of assay: blockers of Apaf-1-driven caspase-3 activation – biochemical, DEVD-Rh110 fluorescence, uHTS, primary screen (AID 489030).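 Note: plate controls were DMSO wells for no effect and DEVD-CHO caspase inhibitor wells for full effect.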 The note with it: reconstituted apoptosome caspase-3 activity, at 20 µM, stronger effect = higher value. In short, it runs like this: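 Material: reconstituted apoptosome with Apaf-1, cytochrome c, caspase-9, procaspase-3, dATP. Technique: Rh110 fluorescence intensity. Buffer or medium: pH 7.5 Hepes buffer with CHAPS, BSA, DTT. Times: 30 min plus 50 min, RT.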
Sequence of Apoptotic protease-activating factor 1 (Homo sapiens) (O14727 whole entry, looked up): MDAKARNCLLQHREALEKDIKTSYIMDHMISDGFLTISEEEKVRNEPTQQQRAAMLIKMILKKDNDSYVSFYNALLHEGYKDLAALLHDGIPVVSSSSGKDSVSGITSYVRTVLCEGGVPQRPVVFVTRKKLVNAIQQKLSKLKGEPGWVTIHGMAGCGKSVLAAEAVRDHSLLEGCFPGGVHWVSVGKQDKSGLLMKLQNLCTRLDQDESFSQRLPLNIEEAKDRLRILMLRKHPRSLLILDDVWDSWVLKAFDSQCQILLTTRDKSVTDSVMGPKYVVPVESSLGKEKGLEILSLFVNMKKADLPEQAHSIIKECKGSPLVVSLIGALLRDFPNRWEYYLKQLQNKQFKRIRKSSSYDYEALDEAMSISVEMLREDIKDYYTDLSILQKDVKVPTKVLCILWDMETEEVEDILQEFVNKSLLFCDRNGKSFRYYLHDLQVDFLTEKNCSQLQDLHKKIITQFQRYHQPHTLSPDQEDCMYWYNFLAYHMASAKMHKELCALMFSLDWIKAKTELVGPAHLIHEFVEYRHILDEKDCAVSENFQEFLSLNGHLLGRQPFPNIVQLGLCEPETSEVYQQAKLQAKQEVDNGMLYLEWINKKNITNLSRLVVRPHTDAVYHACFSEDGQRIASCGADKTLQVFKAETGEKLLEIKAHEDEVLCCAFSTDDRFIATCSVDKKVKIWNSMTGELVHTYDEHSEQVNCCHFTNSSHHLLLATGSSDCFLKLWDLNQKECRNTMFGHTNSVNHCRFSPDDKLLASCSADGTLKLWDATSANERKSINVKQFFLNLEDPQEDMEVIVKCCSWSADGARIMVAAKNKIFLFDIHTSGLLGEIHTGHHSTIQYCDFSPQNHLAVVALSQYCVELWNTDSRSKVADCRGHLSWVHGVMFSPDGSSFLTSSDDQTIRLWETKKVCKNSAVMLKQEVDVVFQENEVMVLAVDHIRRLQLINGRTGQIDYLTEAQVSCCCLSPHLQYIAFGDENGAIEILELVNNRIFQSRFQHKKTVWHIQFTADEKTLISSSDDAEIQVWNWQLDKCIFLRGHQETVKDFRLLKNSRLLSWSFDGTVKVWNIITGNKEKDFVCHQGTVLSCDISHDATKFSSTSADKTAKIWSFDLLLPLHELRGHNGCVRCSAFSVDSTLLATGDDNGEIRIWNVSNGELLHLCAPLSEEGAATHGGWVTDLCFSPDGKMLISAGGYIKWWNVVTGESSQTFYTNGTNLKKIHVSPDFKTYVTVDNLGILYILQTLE
Consider `COc1ccc(-n2nc3c(N4CCC(C(=O)NCc5ccccc5)CC4)nnc(C)c3c2C)cc1`, for which the inhibition was 7.29% (inactive).
The result for `CCOc1cc(CNCCN(C)C)c(Cl)cc1OCC(=O)NCCc1ccccc1` reads 13.1% (inactive); that for `O=S(=O)(c1cccc(C(F)(F)F)c1)N1CCN(c2cnccn2)CC1`, -23.4% (inactive).
For the molecule `COc1cc2ccccc2cc1C(=O)N1CCOCC1`, the inhibition is -7.91% (inactive).
The result for `CSc1ccc(CCNC(=O)C2CCN(c3nnc(-n4cccc4)s3)CC2)cc1` reads 0.72% (inactive).
The result for `O=S1(=O)CCC(NC(=S)SCc2ccccc2Br)C1` (stereo not given) reads 8.21% (inactive); that for `COc1ccc(N(CCC(=O)NCCc2ccccc2)S(=O)(=O)c2ccc(C)cc2C)cc1`, 54.9% (active).
Regarding `C=C(C)CNc1cc(S(=O)(=O)N2CCOCC2)ccc1Oc1ccccc1`, the inhibition is 24.2% (inactive).
In the case of `O=C(COC(=O)c1ccc(O)cc1O)NNC(=O)c1cccs1` it was -6.93% (inactive).
In the case of `COc1ccccc1N1CCN(C(=O)CSc2ncnc3c2cnn3-c2ccc(C)c(C)c2)CC1`, the inhibition is -2.97% (inactive).
In the case of `Cc1cc(OCc2cc(C(=O)NCc3cc(C(C)C)no3)no2)cc(C)c1Cl` it was 17.4% (inactive); in that of `CC1CCC2(CC1)NC(=O)N(CC(=O)c1ccc3c(c1)OCO3)C2=O` (stereo not given), -10.1% (inactive).
Regarding `CC(=O)c1c(C)[nH]c(C(=O)COC(=O)CCOc2ccc(C)cc2)c1C`, the inhibition was 9.54% (inactive).
In the case of `OC(CNCC1CCCO1)Cn1c2ccc(Br)cc2c2cc(Br)ccc21` (stereo not given) it was 43.4% (active); in that of `CCN1C(=O)N[C@@H](c2ccccc2)C(C(=O)OC)=C1C`, -2.25% (inactive).
The result for `O=C(Nc1cc(S(=O)(=O)N2CCOCC2)ccc1N1CCOCC1)c1c(F)cccc1Cl` reads -5.54% (inactive); that for `CCc1ccc(/C=N/NC(=O)c2nnn(-c3nonc3N)c2CN2CCc3ccccc32)cc1`, 8.04% (inactive).
In the case of `O=C(N/N=C\c1cc(Br)c(Br)o1)C1COc2ccccc2O1` (stereo not given) it was 6.95% (inactive); in that of `Cc1nnc(Sc2nc3c(c(=O)[nH]c(=O)n3C)n2Cc2ccccc2)s1`, 21% (inactive).
Take `Cc1ccsc1/C=N/n1c(=S)[nH]nc(C)c1=O`: the inhibition was 2.31% (inactive).
The result for `CC(C)n1cnc2c(NCc3ccccc3)cc(OCC3CCN(C)CC3)cc21` reads 96.4% (active); that for `CN(C(=O)CCNC(=O)Cn1ccc2ccccc2c1=O)c1ccc(Br)cc1`, 3.8% (inactive).
The result for `CC1=C(C(=O)OC(C)(C)C)C(c2ccc(Br)cc2)NC(=O)N1CCCC(=O)O` (stereo not given) reads -6.71% (inactive); that for `CC[C@@H](C)[C@@H](C(=O)N1CCN(C(=O)OC(C)(C)C)CC1)n1cc(CCC(=O)O)nn1`, -7.69% (inactive); that for `O=C(O)c1cc(Cl)c(Cl)cc1C(=O)Nc1cccc2ncccc12`, 80.4% (active).
The result for `COc1ccc(CCN2CC(C(=O)NCCN3CCNC3=O)CCC2=O)cc1` (stereo not given) reads 0.96% (inactive); that for `C/C(=N\NC(=O)c1ccccc1F)c1ccccn1`, -4.33% (inactive).
For `OCCNc1nc(Nc2ccc(Cl)c(Cl)c2)nc2ccccc12`, the inhibition was 24.2% (inactive).
In the case of `COc1ccc(-c2nc(N)sc2C2(O)C(=O)Nc3c(Br)cc(F)cc32)cc1OC` (stereo not given) it was 3.73% (inactive); in that of `CCC/C=C(\CCC)C(NC(=O)Cc1ccccc1)c1ccc(C(=O)OC)cc1` (stereo not given), 7.48% (inactive).
As for `C#CCOCCOCCOCCNc1nc(N2CCN(C(=O)CCCCCCCCCCNC(=O)[C@H]([C@@H](C)CC)n3cc(CCCCN=C(N)N)nn3)CC2)nc(N2CCN(C(=O)CCCCCCCCCCNC(=O)[C@H](CO)n3cc(CCCSC)nn3)CC2)n1`, the inhibition is 59.2% (active).
In the case of `O=C(NCc1ccccn1)c1ccc2nc(-c3ccco3)c(-c3ccco3)nc2c1` it was 60.6% (active); in that of `O=C1NC(c2ccc(-c3ccccc3[N+](=O)[O-])o2)C(C(=O)c2ccc(Cl)cc2)C(O)(C(F)(F)F)N1` (stereo not given), 36.8% (inactive); in that of `CCOC(=O)C1CCN(C(=O)c2cccc(S(=O)(=O)N(CC)c3ccccc3)c2)CC1`, 45.2% (active).
In the case of `O=C(C1CCN(c2nnc(-n3cccc3)s2)CC1)N1CCc2ccccc2C1` it was 6.9% (inactive); in that of `COc1cc(C(=O)NC2CCN(Cc3ccccc3)CC2)cc(Cl)c1OC(C)C`, 4.18% (inactive).
In the case of `COc1ccc(C2=NOC3(CC(=O)N(c4ccc(Cl)cc4)C3=O)C2)c(OC)c1` (stereo not given) it was 5.23% (inactive).
On to `CCc1ccc(CN(C)C(=O)CCc2nnc(-c3ccc(-c4ccccc4)cc3)o2)nc1`, for which the inhibition is 12.9% (inactive).
In the case of `Cc1ccc(S(=O)(=O)N2CCN(C(=O)c3ccccc3-c3nc4ccccc4s3)CC2)c(C)c1` it was 40.3% (active); in that of `CCOC(=O)Cc1cc(=O)[nH]c(/N=C(\N)Nc2ccc(OC)cc2)n1`, -3.54% (inactive); in that of `CCCC[C@@H]1CN=C(N)N1CCCC`, 8.23% (inactive).
With `O=C1CCNCCN1[C@H](CO)Cc1ccccc1`, the inhibition is -9.83% (inactive).
In the case of `Cn1c(SCC(=O)C(C)(C)C)nnc1-c1ccccn1`, the inhibition is -10.6% (inactive).
As for `Cc1nc2ccccc2nc(C)c1=NOCc1ccc(Cl)cc1Cl`, the inhibition was 8.52% (inactive).
With `CCOc1cc(NC(=S)NCCCN(C)C)c(OCC)cc1NC(=O)C1CC1`, the inhibition was -14.8% (inactive).
Take `COc1cc(NC(=O)CCS(=O)(=O)c2ccc3c(c2)oc(=O)n3C)cc(OC)c1`: the inhibition was -0.825% (inactive).
With `C=CCNc1nc(N)c(C(=C(C#N)C#N)c2ccccc2)s1`, the inhibition was 10.1% (inactive).
The result for `Cc1ccc2c(c1)C1CN(C)CCC1N2S(=O)(=O)c1ccc(Oc2ccc([N+](=O)[O-])cc2)cc1` (stereo not given) reads 59.9% (active).
As to `C=CCn1c(P(C)(=O)O)nc2ccccc21`, the inhibition is 5.81% (inactive) and -0.524% (inactive).
The result for `CN(C)/C(CN1CCCCC1)=C1\N=C(c2ccccc2)OC1=O` reads -0.998% (inactive).
Turning to `COc1cccc(NC(=O)CSc2nccn(-c3ccc4c(c3)OCCO4)c2=O)c1`, the inhibition is 5.15% (inactive).
The result for `CCOc1ccc(N(CC(=O)NCCc2ccc(OC)cc2)S(C)(=O)=O)cc1` reads 5.5% (inactive); that for `CCC(C)Sc1nc2c(c(=O)[nH]c(=O)n2C)n1CC(O)COc1cccc2ccccc12` (stereo not given), 22.5% (inactive).
On to `O=C(OCc1ccccc1F)c1ccc2c(c1)OCCO2`, for which the inhibition was 9.05% (inactive).
The result for `CNC(=O)NC(=O)CSc1nnc(-c2ccc(F)cc2)n1CC1CCCO1` (stereo not given) reads -8.1% (inactive); that for `S=C(NCc1ccco1)NCc1ccccc1Cl`, 10.3% (inactive); that for `CCn1c(CN2C(=O)CSc3ccccc32)n[nH]c1=S`, -18.9% (inactive).
In the case of `Cc1c(NS(=O)(=O)c2cc(C(=O)NCCc3ccc(F)cc3)cc(Cl)c2Cl)c(=O)n(-c2ccccc2)n1C` it was 16% (inactive).
The result for `Clc1ccc(C2=CSC3=Nc4cccc5cccc(c45)N23)cc1` reads 90% (active); that for `CC(CN1CCOCC1)OC(=O)c1ccc(C(C)(C)C)cc1` (stereo not given), 15.5% (inactive).

For the origin of these results see PubChem BioAssay AID489030 (Sanford-Burnham Center for Chemical Genomics, 2010).
